Calb FLC: C. albicans growth inhibition with fluconazole, primary screen, CaCi-2 strain, Alamar Blue fluorescence. C. albicans CaCi-2 (fluconazole-resistant clinical isolate) + fluconazole, 48 h. growth inhibition, % (concentration not given with the values). hit rate 0.57% among 300,000. AID 1979, 2009;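 active = growth inhibition above about 58% in most replicates, limit read from the data, passing the limit was not always enough; inconclusive = exactly half the replicates above a set limit; inactive = most replicates below a set limit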;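 also: all wells also contain fluconazole at 8 µg/ml as a sub-toxic cotreatment; 0% = median of DMSO wells and 100% = median of geldanamycin control wells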
Beta cell apopt: inhibitors of cytokine-induced beta cell apoptosis, primary screen, luminescence. hit rate 0.8% among 300,000. AID 435005, 2010. INS-1E cytokine-induced death, ATP luminescence, 48 h; percent of positive-control rescue, neutral wells zero. protection from apoptosis, % (no concentration beside the values);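 active = Every replicate reaches about 75%, or at least half do and their mean reaches it too, limit read from the data; inconclusive = At least half of replicates reach the limit but their mean does not; inactive = Under half of replicates reach the limit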;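 also: 0% = cytokine-treated negative control wells and 100% = positive control rescue; higher means more ATP so stronger rescue from cytokine killing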
T cruzi repl: inhibitors of intracellular T. cruzi growth, primary screen, luminescence, NIH3T3 host cells; T. cruzi beta-gal in NIH3T3, 90 h; inhibition, % (concentration not given with the values); hit rate 1.4% among 300,000; AID 1885, 2009;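 active = mean inhibition across valid replicates above about 55%, limit read from the data; inconclusive = mean below that limit but half or more replicates reach it; inactive = mean below it, under half of replicates reach it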;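 also: signal also drops with host cell toxicity which is not excluded here; 0% = plate median of DMSO wells and 100% = zero luminescence signal; higher percent means less beta-gal luminescence so fewer parasites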
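Assay system: NIH/3T3 host cells with β-galactosidase reporter T. cruzi; input: 5,000 host fibroblasts per well; compound: single 50 nL compound addition per well in DMSO; timing: ≥90 h infection period, 3 h prior cell attachment; measured by: GalScreen β-gal luminescence, detergent lysis, 60 min; evaluation: percent inhibition of parasite-derived β-gal signal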
SKKanGAS inh: S. pyogenes SKKanGAS growth inhibitors in kanamycin, primary screen, streptokinase expression inhibitor project, SKKanGAS strain, BacTiter-Glo luminescence. hit rate 1.3% among 300,000. 6 h. inhibition, % at 7.5 µM;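 active = mean replicate score, as percent of positive control median, at least 50; inconclusive = mean below 50 but one replicate at or above 50; inactive = mean and every replicate below 50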;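 also: strain carries kanamycin resistance gene driven by streptokinase promoter and grows in 40 µg/ml kanamycin; loss of luminescence reflects streptokinase promoter inhibition or plain growth inhibition; 0% = median of DMSO wells and 100% = positive control at its reference dose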
Mdm2-MdmX inh: inhibitors of human Mdm2-MdmX association, primary screen, cell-based, luminescence, split luciferase, SaOS-2, uHTS; SaOS-2 split-luciferase Mdm2/MdmX complementation; inhibition, % at 8 µM; hit rate 3% among 330,000; AID 485346, 2010;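 active = inhibition of at least 50% at 8 µM in the primary screen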
Target sequence (O15151 whole entry, looked up): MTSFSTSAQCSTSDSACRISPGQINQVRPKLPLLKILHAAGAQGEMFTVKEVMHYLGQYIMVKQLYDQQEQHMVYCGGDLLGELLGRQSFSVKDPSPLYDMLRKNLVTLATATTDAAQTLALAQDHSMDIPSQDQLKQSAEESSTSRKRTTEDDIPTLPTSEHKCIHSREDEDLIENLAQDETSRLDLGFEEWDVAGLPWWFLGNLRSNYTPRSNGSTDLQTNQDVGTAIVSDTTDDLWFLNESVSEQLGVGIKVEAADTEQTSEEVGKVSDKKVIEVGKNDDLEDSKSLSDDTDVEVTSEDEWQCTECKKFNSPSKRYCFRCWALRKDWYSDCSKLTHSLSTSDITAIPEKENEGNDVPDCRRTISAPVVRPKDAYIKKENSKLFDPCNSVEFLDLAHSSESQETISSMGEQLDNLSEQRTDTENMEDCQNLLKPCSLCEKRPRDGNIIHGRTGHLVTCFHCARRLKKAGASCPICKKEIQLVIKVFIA
Target sequence (Q00987 whole entry, looked up): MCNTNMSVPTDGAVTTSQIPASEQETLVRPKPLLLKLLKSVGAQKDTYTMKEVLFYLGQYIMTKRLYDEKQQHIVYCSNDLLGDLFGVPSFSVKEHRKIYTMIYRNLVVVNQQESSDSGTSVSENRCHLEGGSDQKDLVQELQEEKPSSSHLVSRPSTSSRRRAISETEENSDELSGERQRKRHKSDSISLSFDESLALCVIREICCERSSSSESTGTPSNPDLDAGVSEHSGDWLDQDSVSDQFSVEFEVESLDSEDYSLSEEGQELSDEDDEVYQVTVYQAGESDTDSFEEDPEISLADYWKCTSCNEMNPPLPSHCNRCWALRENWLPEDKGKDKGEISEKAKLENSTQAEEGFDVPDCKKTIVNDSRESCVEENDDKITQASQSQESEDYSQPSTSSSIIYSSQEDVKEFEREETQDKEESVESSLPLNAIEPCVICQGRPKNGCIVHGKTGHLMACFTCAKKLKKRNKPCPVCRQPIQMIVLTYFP
CSC inhib: cancer stem cell viability inhibitors, primary screen, luminescence. hit rate 1.1% among 300,000. inhibition, % at 7.5 µM. cancer stem cell-like cells viability; in the data active = inhibition above about 75%; inconclusive = no clear call, values can overlap the other calls; tested in HMLE shEcad cells
Active calls of the source: *; ? = inconclusive; / = no result shown; + = active, no number. Most compounds without a hit are left out; they make up all but 5.7% or so of the library.

SMILES	Calb FLC	Beta cell apopt	T cruzi repl	SKKanGAS inh	Mdm2-MdmX inh	CSC inhib
COCCCNC(=O)C[C@H]1C[C@H](C(=O)N2CCOCC2)[C@@]2(CCC3CCCC3)c3[nH]c4cc(-c5ccco5)ccc4c3CCN2C1=O	/	/	/	/	5.9	/
COc1ccc(CC2(CO)CCN(Cc3nc(C(C)C)cs3)CC2)cc1	-2.9	3.7	67.9*	1.6	11.7	-4.8
C=CCn1c(NC(=O)c2ccc(Br)o2)c(C(=O)OCC)sc1=S	92.6*	/	-10.4	7.2	5.2	/
O=C(NCCc1ccc(F)cc1)c1ccc(NS(=O)(=O)c2ccc3[nH]c(=O)[nH]c3c2)cc1	/	-2.6	-2.8	-3.6	12.4	-2.3
CCOc1ccc(N=c2cc(-c3ccc(OC)cc3)oc3ccccc23)cc1	-0.7	20.5	57.4*	0.7	33.9	3.2
C/C(=N\Nc1cccc(Cl)c1)c1ccncc1	-34.0	-3.2	59.3*	-3.8	2.1	33.0
CC(C)(C)NC(=O)CN(c1cccc([N+](=O)[O-])c1)S(=O)(=O)c1ccccc1	0.1	/	4.4	1.9	22.1	6.3
CC(C)(C)NCC(O)COc1cccc2c1CCC(=O)N2 (stereo not given)	/	-5.0	/	/	18.7	-7.5
COc1ccc(CN(C)S(=O)(=O)c2nnc(NC(=O)c3ccccc3Br)s2)cc1	-0.2	4.2	-7.2	59.0*	-2.4	29.7
CCN1CCN(c2ccc(S(=O)(=O)N3CCOCC3)cc2NC(=O)COc2ccc(F)cc2Cl)CC1	3.1	/	57.0*	7.9	14.2	3.7
COc1ccc(OCC(=O)NNC(=O)c2ccccc2OCc2c(C)noc2C)cc1	0.2	/	12.7	-5.9	16.0	-17.9
CN(C)c1ccc(-c2nnc(-c3ccccc3F)o2)cc1	-1.0	-2.8	20.4	0.3	-148.5	-0.1
CCOc1ccccc1NC(=O)COC(=O)C1CCC(=O)N1 (stereo not given)	/	-8.0	/	/	16.3	-16.5
Cc1nn(-c2ccccc2)c(Cl)c1C1C(C#N)=C(N)OC2=C1C(=O)CC(C)(C)C2 (stereo not given)	-21.7	-0.3	12.6	84.9*	30.9	35.1
N#Cc1ccc(-c2nc3cc(Cl)ccc3c(=O)n2O)cc1	100.9*	0.1	-10.6	29.6	28.7	22.2
COc1ccccc1/C=C1\SC(=O)N(CCC(=O)NCCCn2ccnc2)C1=O	-1.1	125.2*	-5.3	-10.6	0.2	97.3*
CCCCn1c(N)c(N(CCOC)C(=O)CSCc2ccc(C)cc2)c(=O)[nH]c1=O	0.2	-0.6	-6.8	-5.5	17.3	34.8
O=C(Nc1ccc(C2=NCCN2)cc1)c1ccc(C(=O)Nc2ccc(C3=NCCN3)cc2)c([N+](=O)[O-])c1	107.0*	20.5	14.1	19.2	0.7	-19.1
O=C(Nc1nnc(SCCC2OCCO2)s1)C1CC(=O)N(c2ccc(F)cc2)C1 (stereo not given)	-3.2	1.7	-0.5	53.9*	-7.9	-19.4
COC(=O)c1cn(C(=O)c2ccc(F)cc2)c2ccccc12	18.2	/	-29.4	-2.0	-5.2	-7.8
CCN1CCN(C(CNS(=O)(=O)c2ccc(F)cc2)c2cccnc2)CC1 (stereo not given)	-8.0	-11.6	21.4	6.3	14.7	0.1
O=C(CNC(=O)c1ccccc1)N/N=C/c1ccccc1Cl	?	2.5	-12.2	-2.4	9.8	-3.3
CN(CC(=O)Nc1ccc(F)cc1)C(=O)CN1C(=O)NC2(CCCc3ccccc32)C1=O (stereo not given)	57.0	0.2	-11.1	-5.6	-3.3	/
Cc1csc(NC(=O)C(C)Oc2ccc(Cl)cc2C)n1 (stereo not given)	/	5.0	/	/	7.5	7.4
O=C(c1cc(S(=O)(=O)N2CCOCC2)c(Cl)cc1Cl)N1CCN(S(=O)(=O)c2cccc(F)c2)CC1	/	-5.0	/	/	8.5	-19.5
SMILES	Calb FLC	Beta cell apopt	T cruzi repl	SKKanGAS inh	Mdm2-MdmX inh	CSC inhib
CCN(CC)CCN(Cc1cc2cc3c(cc2[nH]c1=O)OCCO3)C(=S)NC	10.9	-4.9	2.3	-1.4	23.6	-6.3
O=C(CCS(=O)(=O)c1ccccc1)Nc1nc2cc3c(cc2s1)OCO3	66.8	-4.4	2.0	-4.1	24.9	32.4
COc1ccc(/C=C/C(=O)c2c(C)nc3ccccn23)cc1	-1.2	/	52.3	51.2*	-43.8	-5.9
CCc1ccc(CN(C)C(=O)C2=CC=CN3CCS(=O)(=O)N=C23)cc1	/	/	/	/	-4.0	/
CC(C)(C)c1ccc(OCCOc2ccc(C(C)(C)C)cc2NC=O)c(NC=O)c1	23.8	/	59.1*	30.3	31.7	/
COc1ccc(C2N=C(Nc3ccc(C)cc3)Nc3nc(C)cc(=O)n32)cc1 (stereo not given)	109.9*	-4.4	-3.7	-1.0	5.1	-3.0
Cc1ccc2nc(N(CCN(C)C)C(=O)c3ccc4c(c3)OCCO4)sc2c1	-4.2	-5.2	71.7*	8.5	7.5	-4.1
COc1ccc(-c2sc3ccccc3c2C#CCCO)cc1	-2.5	-0.2	9.1	36.0	17.5	91.6*
O=C(NCC(=O)N1CCN(Cc2c(F)cccc2Cl)CC1)c1cccc(Cl)c1	/	/	/	/	-5.3	/
Fc1ccc2c(c1)C1C=CCC1C(c1cc3c(cc1Br)OCO3)N2 (stereo not given)	-0.5	2.4	22.8	73.1*	29.8	6.8
Cc1ccc(NC(=S)NC(=O)C2CC2)cc1Cl	112.4*	4.5	/	/	6.1	6.6
COc1ccc(NC(=O)C2Cc3cc(S(=O)(=O)N4CCCCC4)ccc3N2C(C)=O)cc1Cl (stereo not given)	-3.8	/	13.8	1.2	12.6	-5.1
CCOc1ccc(C(=O)NCC(=O)NCCCSc2ccccc2)cc1OCC	-6.3	-3.2	17.8	-3.8	13.4	2.4
Cn1c(NC2CCCCC2)cc(=O)n(C)c1=O	-4.0	-1.1	-0.9	-1.2	26.4	-12.1
COc1ccc2c(c1)Cc1sc(NC(=O)c3cccs3)nc1-2	4.6	9.5	54.7*	14.0	-86.5	-3.2
COc1cc2c(cc1NC(=O)CN(C)Cc1cccc(OC)c1OC)oc1ccccc12	2.6	-8.3	42.5	-0.1	16.8	98.9*
COc1ccc([N+](=O)[O-])cc1NC(=O)COC(=O)C1CC1	-2.1	5.2	56.3*	7.1	18.7	/
Cc1cccc(C)c1NC(=O)CN(C)C(=O)c1ccc2c(=O)n3c(nc2c1)CCC3	/	-2.6	/	/	-2.6	-6.5
Cc1cccc(N(Cc2ccccc2)C(=O)CCl)c1	9.9	/	72.1*	-15.4	/	/
CCc1nnc(NC(=O)CSc2ncc(-c3ccccc3)n2C)s1	86.4*	0.7	-6.7	7.7	18.9	/
O=C(COC(=O)c1cc(S(=O)(=O)N2CCOCC2)ccc1F)NCCc1ccc(F)cc1	/	-5.1	/	/	10.6	-7.4
CCCOc1ccc(C=Nc2ccc(OC)c(S(=O)(=O)N3CCOCC3)c2)c(O)c1	/	-3.0	/	/	19.9	16.8
Cn1nccc1C(=O)NC1CCCc2c1cnn2-c1ccc(C(C)(C)C)cc1 (stereo not given)	-4.4	115.5*	-5.9	1.0	20.1	-6.1

From PubChem
